How the values were obtained:
[1] = Oral bioavailability in BALB/cAJcl mouse at 10 mg/kg by LC/MS/MS analysis; assay type: ADME, organism-based; details: in vivo
Method in brief: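 Female BALB/cAJcl mice, seven weeks old, were dosed orally at 10 mg/kg and intravenously at 1 mg/mL/kg. Plasma compound concentrations were measured by LC/MS/MS.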

[2] = Clearance in mouse liver microsomes at 1 umol/l after 20 mins by LC/MS/MS analysis
[3] = Clearance in human liver microsomes at 1 umol/l after 20 mins by LC/MS/MS analysis
MDA-MB-231 [4] = experiment: Growth inhibition of human MDA-MB-231 cells assessed as cell viability after 3 days by CellTitre-Glo Luminescent assay; assay type: functional; details: MDA-MB-231, 72 h
Mus musculus = experiment: Toxicity in athymic nude BALB/cAJcl mouse xenografted with human MDA-MB-231 cells expressing luciferase gene at 30 mg/kg, po bid measured on day 14; assay type: organism-based; parameters: dose 30 mg/kg, route oral; details: in vivo
MDA-MB-231 [5] = experiment: Antitumor activity against human MDA-MB-231 cells expressing luciferase gene xenografted in athymic nude BALB/cAJcl mouse assessed as tumor growth inhibition at 100 mg/kg, po bid measured on day 14 relative to control; assay type: functional
MDA-MB-231 [6] = experiment: Antitumor activity against human MDA-MB-231 cells expressing luciferase gene xenografted in athymic nude BALB/cAJcl mouse assessed as tumor growth inhibition at 30 mg/kg, po bid measured on day 14 relative to control; assay type: functional
MDA-MB-231 [7] = experiment: Antitumor activity against human MDA-MB-231 cells expressing luciferase gene xenografted in po dosed athymic nude BALB/cAJcl mouse assessed as tumor regression administered bid measured on day 14; assay type: functional, organism-based
[8] = Permeability of the compound by PAMPA; assay type: ADME; details: read-out: permeability
[9] = Lipophilicity, log D of the compound at pH 7.4; details: buffer

SMILES | bioavailability [1] [%] | microsomal CLint at 20 min, 1 µM [2] [µL/min/mg] | microsomal CLint at 20 min, 1 µM [3] [µL/min/mg] | GI50 (MDA-MB-231 [4]) [µM] | Activity (Mus musculus) | T/C (MDA-MB-231 [5]) [%] | T/C (MDA-MB-231 [6]) [%] | Activity (MDA-MB-231 [7]) | Papp [8] [×10⁻⁶ cm/s] | logD [9]
CN[C@@H](C)C(=O)N[C@H](C(=O)N1C[C@H]2CCCN2C[C@H]1C(=O)N[C@H](C)c1ccccc1)C1CCCCC1 | 63 | 115 | 82 | 0.02 | – | – | – | – | – | –
CCO[C@@H]1C[C@@H]2CN(C(=O)[C@@H](NC(=O)[C@H](C)NC)C3CCC(F)(F)CC3)[C@H](C(=O)N[C@@H]3CCOc4ccccc43)CN2C1 | 50 | 40 | 52 | 0.0018 | Non-toxic | -62 | -53 | Dose-dependent effect | 4.4 | 2.6
CN[C@@H](C)C(=O)N[C@H](C(=O)N1C[C@H]2CCCN2C[C@H]1C(=O)N[C@@H]1CCOc2ccccc21)c1ccccc1 | 33 | 129 | 90 | 0.011 | – | – | – | – | – | 2.17
CN[C@@H](C)C(=O)N[C@H](C(=O)N1C[C@H]2CCCN2C[C@H]1C(=O)N[C@@H]1CCCc2ccccc21)C1CCCCC1.Cl.Cl | 6 | 232 | 218 | 0.0062 | – | – | – | – | – | –
CN[C@@H](C)C(=O)N[C@H](C(=O)N1C[C@H]2CCCN2C[C@H]1C(=O)N[C@@H]1CCOc2ccccc21)C1CCOCC1 | 12 | 21 | 15 | 0.02 | – | – | – | – | – | 1.75
CN[C@@H](C)C(=O)N[C@H](C(=O)N1C[C@H]2CCCN2C[C@H]1C(=O)N[C@H]1CCCc2ccccc21)C1CCCCC1 | – | 239 | 236 | – | – | – | – | – | – | –
CN[C@@H](C)C(=O)N[C@H](C(=O)N1C[C@@H]2CCCN2C[C@H]1C(=O)N[C@@H]1CCOc2ccccc21)C1CCC(F)(F)CC1 | 13 | 2 | 38 | 0.015 | – | – | – | – | – | 1.94
CN[C@@H](C)C(=O)N[C@H](C(=O)N1C[C@H]2CCCN2C[C@H]1C(=O)N[C@@H]1CCOc2ccccc21)C1CCC(F)(F)CC1 | 53 | 66 | 82 | 0.013 | – | – | – | – | 0.3 | 2.43
CN[C@@H](C)C(=O)N[C@H](C(=O)N1C[C@H]2CCCN2C[C@H]1C(=O)N[C@@H]1CCC(F)(F)c2ccccc21)C1CCCCC1 | 26 | 208 | 130 | 0.018 | – | – | – | – | – | –
CN[C@@H](C)C(=O)N[C@H](C(=O)N1C[C@H]2CC(F)(F)CN2C[C@H]1C(=O)N[C@@H]1CCOc2ccccc21)C1CCC(F)(F)CC1 | 21 | 147 | 170 | 0.008 | – | – | – | – | – | 2.56
CN[C@@H](C)C(=O)N[C@H](C(=O)N1C[C@H]2C[C@@H](O)CN2C[C@H]1C(=O)N[C@@H]1CCOc2ccccc21)C1CCC(F)(F)CC1 | – | – | 4 | 0.011 | – | – | – | – | – | 1.6
CN[C@@H](C)C(=O)N[C@H](C(=O)N1C[C@H]2CCCN2C[C@H]1C(=O)N[C@@H]1CCC(=O)c2ccccc21)C1CCCCC1 | 30 | 161 | 154 | 0.021 | – | – | – | – | – | –
CN[C@@H](C)C(=O)N[C@H](C(=O)N1C[C@H]2CCCN2C[C@H]1C(=O)N[C@@H]1CCOc2ccccc21)C1CCCCC1 | 41 | 116 | 128 | 0.0057 | – | – | – | – | – | 2.91

— ChEMBL document CHEMBL2311403, “Design and synthesis of potent inhibitor of apoptosis (IAP) proteins antagonists bearing an octahydropyrrolo[1,2-a]pyrazine scaffold as a novel proline mimetic” (J Med Chem, 2013)
